Screening data as filed in PubChem.
The full list was thinned out, with hits kept by preference.
BB579 growth dn – reduces growth of yeast BB579 in restrictive medium; S. cerevisiae BB579 growth, OD615, 48 h; inhibition, % at 10 µM; actives 0.51% (n = 140,000);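 active = inhibition above a set limit, 3 SD over the mean compound inhibition, cut at about 44% in these data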
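Test system: S. cerevisiae DeaD strain BB579 yeast; Medium: restrictive CSMM-D medium; Compound: one dose, 10 µM compound with 0.25% DMSO; Incubation: 4 h cell preincubation, 48 h compound exposure, 30 °C humidified; Signal: OD at 615 nm; Benchmarks: amphotericin B at 10 µg/mL as positive control.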
Yeast lifespan up – extends the lifespan of yeast; S. cerevisiae growth with nicotinamide, OD615; deaD strain in restrictive glucose medium; inhibition of the nicotinamide effect, % at 10 µM; actives 0.68% (n = 130,000); AID 775;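 active = inhibition above a set limit, placed 3 SD over the median of all compounds, cut at about 26% in these data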;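 also: 0% = nicotinamide-treated wells and 100% = cells grown without nicotinamide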
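Assay system: DeaD-strain S. cerevisiae. Medium: CSMM-D glucose medium, restrictive. Reagent: nicotinamide, 1.5 mM, co-present with compound. Compound: 10 µM single point, 0.25% DMSO. Schedule: culture preincubation 4 h, compound exposure 48 h, both 30 °C. Detection: absorbance at 615 nm.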
PostGolgi ctrl – yeast control strain growth, post-Golgi counter-screen | efflux-deficient yeast background strain, growth absorbance A615, 16 h | inhibition, % at 10 µM | actives 5% (n = 98,000) | AID 738
PostGolgi yeast – growth inhibition of a yeast mutant, post-Golgi transport screen; post-Golgi transport phenotypic cell assay; inhibition, % at 10 µM; actives 0.9% (n = 98,000); AID 739;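 also: yeast cells grown in 1536-well plates; yeast grown about 18 h at 30C before absorbance read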
Numbers without * were called inactive; x = no result given. Rule as the data show it, unless noted: active = inhibition above about 30%; inactive = the rest.

SMILES	BB579 growth dn	Yeast lifespan up	PostGolgi ctrl	PostGolgi yeast
O=C(CN1CCN(c2ccc(Cl)cc2)CC1)Nc1cccc(F)c1	-32	-17	30*	9
CC(C)[C@H](NC(=O)c1ccccc1)C(=O)OCC(=O)N1CC2(C)CC1CC(C)(C)C2 (some centres undefined)	1	1	x	x
C=CCNCc1cccn1-c1ccccc1	-2	3	34*	-1
O=C(Nc1nnc(-c2cccs2)o1)c1cccc(C(F)(F)F)c1	0	-4	36*	73*
CCOC(=O)Cn1c(=O)oc2cc(S(=O)(=O)Nc3ccc(N(CC)CC)cc3C)ccc21	-15	-7	9	-1
CCOc1ccc2nc(NC(=O)CS(=O)(=O)c3ccccc3)sc2c1	-37	-1	51*	-4
N#CCSc1nc2ccccc2c2nc3ccccc3n12	61*	-5	x	x
C(=N\N1CCN(C2c3ccccc3-c3ccccc32)CC1)/c1cccnc1	-20	-14	23	4
O=C(NC1CCN(C(=O)Nc2cccc(F)c2)CC1)C1CCCCC1	-17	-19	2	10
c1ccc(-c2ccc(C3=Nn4c(Cn5nnc6ccccc65)nnc4SC3)cc2)cc1	-13	-3	36*	4
O=C1c2cc([N+](=O)[O-])cc3cc([N+](=O)[O-])cc(c23)C(=O)N1c1ccccn1	-16	32*	x	x
CC1CCN(c2nc(-c3ccccc3O)nc3ccccc23)CC1	-41	-13	6	0
CCn1c(CSc2nc3ccccc3s2)nnc1SCC(=O)c1ccc(Cl)cc1	-45	-13	43*	-9
CSC[C@@H]1NC(=S)N(c2ccc(C)cc2)C1=O	9	31*	x	x
CC1CCCCN1C(=O)CSCC(=O)Nc1nc(-c2cccs2)cs1 (centres undefined)	10	-13	73*	-1
CNS(=O)(=O)c1cccc(C(=O)OCc2cc(=O)n3cc(Br)ccc3n2)c1	-31	1	x	x
O=C(O)C1CCCCC1C(=O)Nc1nc(-c2cccs2)cs1 (centres undefined)	-16	-12	2	-4
O=[N+]([O-])c1cc(-c2nc3nc4ccccc4nc3n2CCc2ccccc2)cc([N+](=O)[O-])c1	-26	11	x	x
CCCc1nnc(NC(=O)C2CCCO2)s1 (centres undefined)	-3	-20	6	3
CC(C)(C)c1ccc(C(=O)NCC(=O)OCC(=O)c2ccc3c(c2)-c2ccccc2C3)cc1	6	-2	x	x
COc1ccc(C2CC(c3ccccc3)=NN2C(=O)COC(=O)c2cc(S(=O)(=O)N3CCOCC3)ccc2F)cc1 (centres undefined)	-20	5	x	x
COc1cccc(-c2nc(N3CC(C)CC(C)C3)c3ccccc3n2)c1O (centres undefined)	-32	-9	75*	1
CSc1nc2ccccc2cc1/C=C(\C#N)c1cccc(Cl)c1	-19	-4	3	4
CCOc1cc(N2CCOCC2)c(OCC)cc1NC(=O)CN1CCc2ccccc2C1	8	-7	39*	9
COc1ccc(OC)c(C(c2nnnn2Cc2ccccc2)N2CCN(C)CC2)c1 (centres undefined)	-33	-19	36*	6
SMILES	BB579 growth dn	Yeast lifespan up	PostGolgi ctrl	PostGolgi yeast
Cc1ccccc1N(C(=O)c1cccs1)c1nc2ccccc2s1	-60	-14	35*	1
CCCNC(=O)CS(=O)Cc1nc(-c2ccccc2C)oc1C (centres undefined)	1	-7	1	1
Cc1cccc(Cn2c(=O)c3c(nc4n3CCCN4Cc3ccccc3)n(C)c2=O)c1	-23	-15	42*	-6
O=C(CCc1nc(-c2ccccc2F)no1)Nc1ccc(Oc2ccccc2)cc1	-35	14	34*	-8
CC(C)(C)c1cc(N)on1	4	2	x	x
COc1cccc(NC(=O)CCc2nc(-c3ccccc3F)no2)c1	-26	-8	0	-13
COC(=O)c1sc2cc(C(F)(F)F)cnc2c1-c1ccccc1	-45	-27	45*	8
CC1CCc2sc(C(=O)N=Nc3c(O)[nH]c4ccccc34)cc2C1 (centres undefined)	-19	9	x	x
CCOC(=O)CS(=O)(=O)c1nc(-c2ccc(F)cc2)cc(C(F)(F)F)n1	-44	67*	48*	8
CC1CCC(NC(=O)c2ccc(NC(=O)c3ccc(=O)[nH]c3)cc2)CC1 (centres undefined)	-22	5	x	x
O=c1c2ccccc2nc(-c2ccccc2)n1/N=C/c1ccc([N+](=O)[O-])cc1	-25	-5	x	x
C=CCn1c(-c2ccc(C)cc2)nc2ccccc21	-20	-8	18	4
CN(CC(=O)NCc1cccc(F)c1)C(=O)c1ccco1	-11	23	-4	-17
O=C(NC(=S)N1CCc2ccccc21)c1ccccc1Br	-24	27*	x	x
COc1ccccc1N1CCN(C(=O)COc2cc(C)ccc2C)CC1	-31	0	x	x
CCOC(=O)CSc1nnc(CNc2ccc(Cl)cc2)n1-c1ccccc1	-31	-7	50*	60*
Cc1cc(C)nc(/N=c2/ssnc2Cl)c1	22	0	54*	64*
CCc1ccc(C(=O)N2CCC(c3nc4ccccc4s3)CC2)cc1	-28	-9	37*	-6
CC(OC(=O)C1CCN(S(=O)(=O)c2ccc(Cl)cc2)CC1)C(=O)N1CCc2ccccc21 (centres undefined)	-56	-18	23	8
Cn1c(NCc2ccco2)nc2c1c(=O)n(Cc1ccc(Cl)c(Cl)c1)c(=O)n2C	-50	4	49*	15
Cc1cc(C(=O)Cn2nnc(-c3ccc(Cl)cc3)n2)c(C)n1CC1CCCO1 (centres undefined)	-14	39	33*	22
CCC(C)(C)NC(=O)C(c1ccc(C)cc1)N(Cc1ccco1)C(=O)CCC(=O)Nc1nccs1 (centres undefined)	-39	-4	-7	0
O=C(Oc1cccc(NC(=O)c2ccco2)c1)c1cccc(S(=O)(=O)N2CCCCC2)c1	-82	-10	6	-3
CN=C(Nc1ccc2c(c1)OCO2)SC1CC(=O)N(c2ccccc2)C1=O (centres undefined)	-5	-7	2	-7
Clc1ccc(Cc2nc(-c3cccnc3)no2)cc1	-13	-4	-8	-10
SMILES	BB579 growth dn	Yeast lifespan up	PostGolgi ctrl	PostGolgi yeast
Cc1cc2nc(C)n3c4ccccc4nc3n2n1	86*	-15	1	-4
Cc1ccccc1CSc1nnc(-c2ccco2)n1Cc1ccco1	-28	-4	39*	-1
CCCCCn1c(CN2CCN(c3cccc(Cl)c3)CC2)nc2c1c(=O)[nH]c(=O)n2C	-8	-4	45*	2
Clc1nc(-c2n[nH]nc2Cl)n[nH]1	-17	0	10	4
O=c1c2ccccc2nc(SCc2nnc(-c3ccccc3)o2)n1-c1ccc(F)cc1F	-30	-4	31*	0
O=C(CSc1nnc(NC(=O)c2ccc(S(=O)(=O)N3CCOCC3)cc2)s1)Nc1ccccc1C(F)(F)F	-7	3	x	x
Cc1sc(-c2ccncc2)nc1OC(=O)c1ccc(Cl)cc1	-1	-5	36*	0
COc1ccc(C(=O)Cc2ccccc2)cc1OC	-38	-3	x	x
CCOC(=O)CSc1ncnc2c(C(=O)OCC)c3n(c12)CCC3	-34	-1	x	x
